Published values of several laboratories.
Protocols differ between the studies behind these lines.
Target: Acetylcholinesterase (ache, Electrophorus electricus, UniProt O42275)
Read-out: enzyme activity
Action: inhibitor

| Structure (SMILES) | technique | pH | setting | IC50 [µM] |
| --- | --- | --- | --- | --- |
| Cc1c(C(=O)[C@H]2[C@H](c3cn(C)c4ccccc34)[C@H]3CSCN3[C@]23C(=O)Nc2cc(Cl)ccc23)cnn1-c1ccccc1 | Ellman |  |  | > 100 |
| CC(C)=CCC/C(C)=C/COc1cc(O)cc(O)c1C(=O)c1ccccc1 |  |  |  | 192 |
| C#CCN(C)c1nc(NCCCC2CCN(Cc3ccccc3)CC2)c(C#N)cc1C#N | Ellman |  |  | 0.00619 |
| CC1=C(C)C(=O)O[C@@H]([C@](C)(O)[C@H]2CC[C@H]3[C@@H]4[C@@H]5O[C@@H]5[C@@]5(O)CC=CC(=O)[C@]5(C)[C@H]4CC[C@]23C)C1 | Ellman |  |  | 107 |
| COc1cccc2cc(C(=O)NCC3CCN(Cc4ccccc4)CC3)oc12 | Ellman |  |  | 19.9 |
| CC=C1[C@H]2C=C(C)C[C@]1(N)c1cc(C)c(=O)[nH]c1C2 | Ellman |  |  | 0.35 |
| O=C(CNC(=S)NN=Cc1ccc([N+](=O)[O-])cc1)c1ccc(Cl)cc1 | Ellman |  |  | 340 |
| CC=C1[C@H]2C=C(C)C[C@]1(N)c1cc(N)c(=O)[nH]c1C2 | Ellman |  |  | 0.32 |
| Cc1c(C(=O)[C@H]2[C@H](c3cn(C)c4ccccc34)[C@H]3CCCN3[C@]23C(=O)Nc2cc(Cl)ccc23)cnn1-c1ccccc1 | Ellman |  |  | > 100 |
| O=C(NCC1CCN(Cc2ccccc2)CC1)c1cc2ccccc2o1 | Ellman |  |  | 30 |
| CC=C1[C@H]2C=C(C)C[C@]1(N)c1ccc(OC)nc1C2 | Ellman |  |  | 3.67 |
| CC(C)c1cc(C(C)C)c(S(=O)(=O)NNC(=O)C(=O)NNS(=O)(=O)c2c(C(C)C)cc(C(C)C)cc2C(C)C)c(C(C)C)c1 | Ellman |  | with preincubation | 4.25 |
| O=C(CNC(=S)NN=Cc1ccc([N+](=O)[O-])cc1)c1ccc([N+](=O)[O-])cc1 | Ellman |  |  | 446 |
| COc1cccc2cc(C(=O)NCCN3CCN(Cc4ccccc4)CC3)oc12 | Ellman |  |  | 4 |
| CC=C1[C@H]2C=C(C)C[C@]1(N)c1cc(OCC)c(=O)[nH]c1C2 | Ellman |  |  | 0.22 |
| C#CCNc1nc(NCCCC2CCN(Cc3ccccc3)CC2)c(C#N)cc1C#N | Ellman |  |  | 0.0047 |
| COP(=O)(OC)OC(C)=C1CCOC1=O | Ellman | pH 8 |  | > 1000 |
| Cc1c(C(=O)[C@H]2[C@H](c3c[nH]c4ccc(Br)cc34)[C@H]3CSCN3[C@]23C(=O)Nc2ccc([N+](=O)[O-])cc23)cnn1-c1ccccc1 | Ellman |  |  | 24.1 |
| CC=C1[C@H]2C=C(C)C[C@]1(N)c1cc(I)c(=O)[nH]c1C2 | Ellman |  |  | 14.1 |
| Cc1c(C(=O)[C@H]2[C@H](c3c[nH]c4ccccc34)[C@H]3CCCN3[C@]23C(=O)Nc2cc(Cl)ccc23)cnn1-c1ccccc1 | Ellman |  |  | > 100 |
| CC=C1[C@H]2C=C(C)C[C@]1(N)c1cc(OCCCC)c(=O)[nH]c1C2 | Ellman |  |  | 110 |
